Bioassay records: PubChem, several laboratories
CHOP inh: inhibitors of CHOP induction in ER stress response. CHO-K1 CHOP-promoter luciferase, tunicamycin-induced, 15-18 h. inhibition, % at 10 µM. 220,000 compounds, 3.8% hits. AID 2732;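 active = compounds that reduced the stress-induced luciferase reporter signal by more than about 70% of percent inhibition, limit read from the data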
T cruzi inh: blocks replication of Trypanosoma cruzi; T. cruzi beta-gal in NIH3T3, luminescence, 90 h; 300,000 compounds, 1.4% hits; inhibition, % (test concentration not listed);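 active = mean inhibition across valid replicates above about 55%, limit read from the data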;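 note: signal also drops with host cell toxicity which is not excluded here; higher percent means less beta-gal luminescence so fewer parasites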
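System: NIH/3T3 fibroblasts plus reporter T. cruzi. Medium: DMEM plus 2% FBS. Probe or stimulus: 5000 reporter trypomastigotes per well. Compound: single 50 nL compound addition per well in DMSO. Incubation: co-culture of at least 90 h after 3 h attachment. Detection: GalScreen β-gal luminescence, detergent lysis, 60 min. Evaluation: parasite load inhibition, %.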
CSC inhib: blocks cancer stem cells. AID 2717. cancer stem cell-like cells viability, luminescence. 300,000 compounds, 1.1% hits. inhibition, % at 7.5 µM; in the data active = inhibition above about 75%; tested in HMLE shEcad cells
GRIN3A LBD mod: modulators (binders) of human NR3A ligand-binding domain; NR3A LBD differential scanning fluorimetry, Tm shift; 0% = protein alone, 100% = glycine-bound protein; Tm shift relative to glycine control, % at 25 µM; 340,000 compounds, 2.5% hits;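 active = melting temperature shift of at least 10% of the positive control shift, at one fixed dose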
PREPL inh: human PREPL enzyme inhibition; Q4J6C6; recombinant PREPL, fluorescence polarization activity-based probe; inhibition, % at 5.96 µM; 320,000 compounds, 0.68% hits; AID 2751; in the data active = inhibition above about 43%
Target sequence (Q4J6C6 whole entry, looked up): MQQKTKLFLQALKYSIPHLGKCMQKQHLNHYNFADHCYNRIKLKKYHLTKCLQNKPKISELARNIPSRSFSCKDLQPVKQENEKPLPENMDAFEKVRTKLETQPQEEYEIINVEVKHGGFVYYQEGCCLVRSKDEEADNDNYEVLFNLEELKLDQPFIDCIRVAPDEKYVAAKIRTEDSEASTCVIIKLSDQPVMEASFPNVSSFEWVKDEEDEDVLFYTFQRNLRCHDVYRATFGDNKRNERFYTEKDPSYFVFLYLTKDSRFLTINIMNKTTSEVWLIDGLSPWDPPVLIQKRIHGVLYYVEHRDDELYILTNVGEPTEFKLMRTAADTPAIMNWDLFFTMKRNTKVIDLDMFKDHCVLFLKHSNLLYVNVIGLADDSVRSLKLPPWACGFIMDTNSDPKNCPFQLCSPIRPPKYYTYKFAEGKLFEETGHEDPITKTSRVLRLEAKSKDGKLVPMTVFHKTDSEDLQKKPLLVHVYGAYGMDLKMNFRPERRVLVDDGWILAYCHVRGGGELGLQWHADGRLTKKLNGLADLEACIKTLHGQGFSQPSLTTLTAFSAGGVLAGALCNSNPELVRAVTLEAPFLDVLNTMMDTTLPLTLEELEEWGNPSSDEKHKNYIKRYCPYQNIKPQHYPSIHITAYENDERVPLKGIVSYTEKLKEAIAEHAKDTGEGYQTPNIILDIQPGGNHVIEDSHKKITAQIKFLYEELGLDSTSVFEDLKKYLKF
Beta cell apopt: blocks beta cell apoptosis. INS-1E cytokine-induced death, ATP luminescence, 48 h; percent of positive-control rescue, neutral wells zero. protection from apoptosis, % (test concentration not listed). 300,000 compounds, 0.8% hits. AID 435005;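 active = Every replicate reaches about 75%, or at least half do and their mean reaches it too, limit read from the data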;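 note: higher means more ATP so stronger rescue from cytokine killing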
Hits are given with their value; – = inactive; · = no result shown. The list is not random: actives were taken first. Their share in the collection is about 6.7%.

SMILES	CHOP inh	T cruzi inh	CSC inhib	GRIN3A LBD mod	PREPL inh	Beta cell apopt
CC(C)(C)OC(=O)NCc1ccc(NC(=O)c2nc[nH]c2C(=O)NCCCNC(=O)c2[nH]cnc2C(=O)Nc2ccc(CNC(=O)OC(C)(C)C)cc2)cc1	·	·	114	–	–	–
CCOC(=O)c1c(C2COc3ccccc3O2)csc1NC(=O)c1ccccc1 (stereo unspecified)	–	–	–	11	–	–
Nc1nc2ccccc2[nH]1	·	–	–	–	·	–
CCN1CCN(Cc2ccc(NC(=O)c3ccc(C)c(NC(=O)c4ccnnc4)c3)cc2C(F)(F)F)CC1	–	–	–	–	–	–
Cc1ccc(NC2=C(N3CCCCC3)C(=O)c3ccccc3C2=O)cc1	–	66	–	–	–	76
CCCN(c1ccc(C(C)C)cc1)S(=O)(=O)c1c(C)noc1C	76	–	–	–	–	–
O=C(c1ccc2c(=O)n(Cc3ccccc3Cl)c(=S)[nH]c2c1)N1CCCC1	·	–	–	–	–	–
COc1ccc(Cl)c2c1[nH]c1nc(SCc3cccnc3)nnc12	86	–	–	–	–	–
O=C(CSc1nnc(C2CC2)n1Cc1ccccc1)N1CCNC1=O	·	·	–	–	–	–
CCN(CC)C(=O)NC1CC(=O)N(c2ccc(OC)cc2)C1 (stereo unspecified)	–	–	–	–	–	–
O=C(Nc1ccc(C(=O)O)cc1)/C(=C\c1cccc([N+](=O)[O-])c1)NC(=O)c1ccc(Br)o1	–	–	–	–	–	–
CC(=O)c1ccc(S(=O)(=O)NCC(=O)Nc2nc3ccccc3[nH]2)cc1	·	·	–	–	–	–
CCCN(C(=O)COC(=O)CNC(=O)c1ccc2ccccc2c1)c1c(N)n(Cc2ccccc2)c(=O)[nH]c1=O	·	–	–	20.8	–	–
C=CCn1c(SCCNC(C)=O)nc2cc(-c3ccccc3)sc2c1=O	·	–	–	–	–	–
FC(F)(F)c1cc(-c2ccccc2)nc(N2CCOCC2)n1	90	–	–	–	–	–
NC(=O)c1ccsc1NC(=O)COC(=O)c1ccc([N+](=O)[O-])o1	·	·	·	12	–	–
COc1ccc(/C=C2\SC(=O)N(CCC(=O)Nc3ccc(S(=O)(=O)Nc4nccs4)cc3)C2=O)cc1	–	–	–	11	–	–
O=C(O)C1CCC(N2C(=O)c3c(Cl)c(Cl)c(Cl)c(Cl)c3C2=O)CC1 (stereo unspecified)	·	–	–	·	–	–
O=C(Nc1ccc2c(c1)OCO2)NC1CCN(Cc2ccccc2)CC1	–	56	–	–	–	–
CN(CCO)c1ccc(C=NNc2ccc([N+](=O)[O-])cc2S(=O)(=O)Nc2ccccc2C(=O)O)cc1	·	·	–	26	–	–
O=C(Nc1ccc(NC(=O)C2CC2)cc1)c1cccs1	·	–	–	17	–	–
Cc1cc(OCCCC(=O)N2CCCCC2)cc(C)c1Cl	83	–	–	–	–	–
COCC(C)N=C1NN=C(c2c[nH]c3ccccc23)CS1 (stereo unspecified)	–	–	–	–	–	–
O=C(c1ccco1)N1CCN(c2nc(C3CC3)nc3c2nnn3Cc2ccccc2Cl)CC1	–	–	–	–	–	–
CN=C1SC(CC(=O)Nc2ccccc2F)C(=O)N1/N=C/c1ccc(O)c(OC)c1 (stereo unspecified)	–	–	–	–	–	–
SMILES	CHOP inh	T cruzi inh	CSC inhib	GRIN3A LBD mod	PREPL inh	Beta cell apopt
O=C(Nc1ccc2ccccc2c1)c1ccc(NS(=O)(=O)c2ccc(Br)s2)cc1	–	–	–	21	–	–
O=c1c(O[C@@H]2O[C@H](CO)[C@H](O)[C@H](O)[C@H]2O)c(-c2ccc(O)c(O)c2)oc2cc(O)cc(O)c12	–	·	·	·	·	·
CN1CCC(OC(=O)c2cc3cc(Cl)cc(Cl)c3oc2=O)CC1	·	–	–	–	–	–
Cc1cnn(C(=S)NCCc2ccccc2)c1	–	–	–	–	–	–
O=C(c1ccc(Cn2c(=S)[nH]c3ccc(N4CCOCC4)cc3c2=O)cc1)N1CCC(N2CCCCC2)CC1	–	–	–	–	–	–
Cc1ccc(OCCNc2ccc(C(F)(F)F)cc2[N+](=O)[O-])cc1	–	–	–	–	–	–
Cc1ccc(C(=O)C(c2ccccc2)N2Cc3ccccc3C2=N)cc1 (stereo unspecified)	–	–	110.9	–	–	–
COc1ccccc1C(=O)NCC(=O)N1CCN(S(=O)(=O)c2ccc3c(c2)OCCO3)CC1	·	–	–	13	–	–
O=C(O)CNC(=O)CCCn1nnc2ccccc2c1=O	–	–	–	–	–	–
O=C1c2cccc3cccc(c23)C(=O)N1CC1CCN(CC(O)COc2ccc3ccccc3c2)CC1 (stereo unspecified)	·	65.9	103.2	–	–	–
Clc1ccc(-c2ncc3ccccn23)cc1	–	–	–	–	–	–
Cc1ccc(C=C2C(Cl)=C(Cl)C(Cl)=C2Cl)cc1	107	–	100	–	–	–
O=C(c1ccc(Oc2ccccc2)cc1)C1CCCN(C(=O)c2cnccn2)C1 (stereo unspecified)	–	–	–	–	–	–
Cc1ccccc1NC(=O)N(O)C1(C#N)CCCCC1	·	·	·	15	·	·
Cc1cc(-c2ccccc2)nc(N/N=C/c2ccco2)n1	–	–	–	–	–	–
Cc1ccc2c(Cl)c(C(=O)Nc3cc(C)on3)sc2c1	–	–	·	–	–	–
O=C(/C=C/c1ccccc1[N+](=O)[O-])Nc1cc(S(=O)(=O)N2CCOCC2)ccc1N1CCOCC1	·	·	·	–	·	·
O=C(CCC(=O)OCC(=O)c1ccccc1)Nc1cccc(Cl)c1	–	–	–	24	–	–
C=CCn1c(C)cc(-c2csc(N)n2)c1C	–	–	–	–	49	–
Cc1cc(S(=O)(=O)Nc2ccc(C(=O)NCc3cccnc3)cc2)ccc1F	·	–	–	–	–	–
O=C(NCc1ccccc1OC(F)(F)F)C1CCC(=O)N(CCc2ccccn2)C1 (stereo unspecified)	·	–	–	–	–	–
CCN(CCNC(=O)c1ccc(C#N)cc1)c1cccc(C)c1	·	–	–	–	–	–
Clc1ccc(OCCSc2nnnn2C2CCCCC2)cc1	–	–	–	–	–	–
On1cnnc1-c1ccccc1	–	–	–	10.8	–	–
CSc1nsc(/C=C/Nc2ccc(C)c(C)c2)c1C#N	87.0	–	–	–	–	–
SMILES	CHOP inh	T cruzi inh	CSC inhib	GRIN3A LBD mod	PREPL inh	Beta cell apopt
Cc1cccc(Nc2nc(N3CCOCC3)nc(N3CCOCC3)n2)c1	·	56	–	–	–	–
Cc1ccc(C(=O)NC(=S)/C=C2\N(C)c3ccccc3C2(C)C)cc1	–	–	–	–	–	93.7
O=C(COC(=O)c1ccco1)Nc1ccc(Br)cc1	–	–	·	11	–	·
O=[N+]([O-])c1cc(/C=N/NC(=S)Nc2ccccc2Cl)ccc1Cl	–	·	83.9	18.3	–	–
COc1cccc(NC(=O)C2CCN(c3cnccn3)CC2)c1	·	–	–	–	–	–
CC1(C)Oc2c(ccc(O)c2CN2CCOCC2)C2=C1CCCC2	·	·	·	–	·	·
